Published values gathered from unrelated publications.
Lines come from different studies, so protocols differ.
Read-out: haemolysis
Species: human

| SMILES | concentration | time | pH | haemolysis [%] |
| --- | --- | --- | --- | --- |
| Fc1ccc(-c2csc(NN=Cc3cccs3)n2)cc1 | 10 µM | 30 min | pH 7.4 | 11.4 |
| C=C1CC[C@@H]2[C@](C)(CCC[C@]2(C)C(=O)O)[C@H]1CC/C(C)=C/C(=O)O | 350 µg/mL | 3 h |  | 50 |
| CCN(CC)CCCC(C)Nc1ccnc2cc(Cl)ccc12 (stereo not shown) | 100 mM | 45 min |  | 28.7 |
| c1ccc(CN(CCN(Cc2ccccn2)Cc2ccccn2)Cc2ccccn2)nc1 | 200 µM | 1 h | pH 7.2 | ≤ 1 |
| CCCCCCCCCCCCNCc1ccc(CNC(=O)c2csc3nc[nH]c(=O)c23)cc1 | 100 µM | 1 h |  | ~3 |
| NCCc1ccc(Oc2ccc(-c3noc(-c4ccc(O)cc4)n3)cc2)cc1 | 4 µg/mL | 1 h |  | 2.5 |
| Cc1ccc(C=NNc2nc(-c3ccc(F)cc3)cs2)c(Br)c1 | 100 µM | 30 min | pH 7.4 | 31.6 |
| O=C(O)CN(CCN(CC(=O)O)CC(=O)O)CC(=O)O | 200 µM | 1 h | pH 7.2 | ≤ 1 |
| Oc1ccc(Cl)cc1C=NNc1nc(-c2ccc(F)cc2)cs1 | 10 µM | 30 min | pH 7.4 | 3.11 |
| C[C@@H]1[C@H](O)[C@@H](C)/C=C/C=C/C=C/C=C/C=C/C=C/C=C/[C@H](O[C@@H]2O[C@H](C)[C@@H](O)[C@H](N)[C@@H]2O)C[C@@H]2O[C@](O)(C[C@@H](O)C[C@@H](O)[C@H](O)CC[C@@H](O)C[C@@H](O)CC(=O)O[C@H]1C)C[C@H](O)[C@H]2C(=O)O | 8 µg/mL | 1 h |  | 102 |
| COc1c(F)cccc1C=NNc1nc(-c2ccc(F)cc2)cs1 | 50 µM | 30 min | pH 7.4 | 20 |
| OC(Cn1cncn1)(Cn1cncn1)c1ccc(F)cc1F | 2 µg/mL | 1 h |  | 3.79 |
| C=C1CC[C@@H]2C(C)(C)CCC[C@@]2(C)[C@@H]1CC/C(C)=C/C(=O)OC | 500 µg/mL | 3 h |  | 50 |
